Reference: ChEMBL document CHEMBL3593206, “SAR Studies of Exosite-Binding Substrate-Selective Inhibitors of A Disintegrin And Metalloprotease 17 (ADAM17) and Application as Selective in Vitro Probes” (J Med Chem, 2015)
The source made the active and inactive calls. The calls are words filed in the database; no cut-off is given here.

Experiments:
[1] = target: T1, Disintegrin and metalloproteinase domain-containing protein 10 (Homo sapiens) (UniProt O14672); settings: A549, 10 uM
T1 sequence (whole entry): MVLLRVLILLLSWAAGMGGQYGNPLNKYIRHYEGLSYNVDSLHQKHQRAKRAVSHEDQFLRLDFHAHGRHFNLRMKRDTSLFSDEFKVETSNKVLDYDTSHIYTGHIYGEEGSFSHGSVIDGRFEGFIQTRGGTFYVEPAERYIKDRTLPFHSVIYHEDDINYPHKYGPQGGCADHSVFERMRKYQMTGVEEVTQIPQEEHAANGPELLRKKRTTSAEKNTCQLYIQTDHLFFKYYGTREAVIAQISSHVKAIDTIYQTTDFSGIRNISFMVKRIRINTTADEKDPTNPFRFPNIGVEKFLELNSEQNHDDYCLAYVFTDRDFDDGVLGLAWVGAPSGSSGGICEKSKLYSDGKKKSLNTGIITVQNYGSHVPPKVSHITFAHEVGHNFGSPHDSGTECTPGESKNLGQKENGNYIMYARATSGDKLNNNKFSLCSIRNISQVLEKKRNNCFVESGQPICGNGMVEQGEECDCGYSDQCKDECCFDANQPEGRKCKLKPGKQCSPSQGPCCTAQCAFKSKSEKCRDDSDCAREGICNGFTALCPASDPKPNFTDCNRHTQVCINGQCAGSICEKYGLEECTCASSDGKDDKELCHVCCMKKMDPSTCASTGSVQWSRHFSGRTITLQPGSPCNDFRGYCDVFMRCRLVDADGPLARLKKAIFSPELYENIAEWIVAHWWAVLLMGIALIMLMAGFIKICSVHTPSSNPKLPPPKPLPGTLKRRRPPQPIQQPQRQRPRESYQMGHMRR

[2] = target: T2, 72 kDa type IV collagenase (Homo sapiens, UniProt P08253); assay: Inhibition of MMP2 (unknown origin) using Mca-KLPGL-Dnp-AR as substrate at 100 uM preincubated for 30 mins followed by substrate addition measured after 1 hr by fluorescence assay relative to control
Outline: (§1)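 Inhibitor as 10-point 1:3 dilutions from 300 μM, 30 min at RT. Substrate added from a 30 μM 3× solution. Single fluorescence read (ex 324/em 393 nm) after 1 h at RT.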
Target sequence in this assay (P08253 110-660 limits assumed): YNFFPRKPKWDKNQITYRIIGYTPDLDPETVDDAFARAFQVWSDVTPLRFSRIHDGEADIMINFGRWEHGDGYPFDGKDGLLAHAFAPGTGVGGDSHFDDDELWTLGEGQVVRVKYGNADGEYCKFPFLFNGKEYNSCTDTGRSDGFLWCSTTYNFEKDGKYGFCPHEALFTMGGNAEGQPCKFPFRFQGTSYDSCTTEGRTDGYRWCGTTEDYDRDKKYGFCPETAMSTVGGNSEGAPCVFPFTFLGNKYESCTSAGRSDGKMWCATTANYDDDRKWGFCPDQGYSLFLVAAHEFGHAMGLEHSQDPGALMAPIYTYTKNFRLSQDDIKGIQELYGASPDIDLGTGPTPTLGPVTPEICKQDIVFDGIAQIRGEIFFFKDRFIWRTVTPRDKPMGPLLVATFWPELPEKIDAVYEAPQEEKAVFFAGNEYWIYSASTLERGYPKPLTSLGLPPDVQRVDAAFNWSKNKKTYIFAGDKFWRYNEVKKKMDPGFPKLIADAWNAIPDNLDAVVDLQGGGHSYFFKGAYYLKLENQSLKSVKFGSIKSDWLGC

Neutrophil collagenase [3] = target: T3, Neutrophil collagenase (Homo sapiens, UniProt P22894); assay: Inhibition of MMP8 (unknown origin) using Mca-KLPGL-Dnp-AR as substrate at 100 uM preincubated for 30 mins followed by substrate addition measured after 1 hr by fluorescence assay relative to control
Outline: as §1
Target sequence in this assay (P22894 101-467 limits assumed): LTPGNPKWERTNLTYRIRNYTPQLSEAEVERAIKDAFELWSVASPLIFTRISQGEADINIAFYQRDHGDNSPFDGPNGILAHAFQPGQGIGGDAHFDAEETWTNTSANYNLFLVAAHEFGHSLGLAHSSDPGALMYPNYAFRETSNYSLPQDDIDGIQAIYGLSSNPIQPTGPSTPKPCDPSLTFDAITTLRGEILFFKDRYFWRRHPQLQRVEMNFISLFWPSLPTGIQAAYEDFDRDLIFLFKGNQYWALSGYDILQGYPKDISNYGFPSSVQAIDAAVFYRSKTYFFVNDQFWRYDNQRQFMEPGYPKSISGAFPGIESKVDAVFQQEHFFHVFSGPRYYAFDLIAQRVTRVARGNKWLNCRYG

[4] = target: T4, Disintegrin and metalloproteinase domain-containing protein 17 (Homo sapiens, UniProt P78536); assay: Inhibition of ADAM17 in human A549 cells assessed as effect on PMA-stimulated TGFalpha shedding up to 100 uM preincubated for 1 hr followed by PMA stimulation measured after 1 hr by ELISA; format: cell-based
Outline: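 TGFα shedding from PMA-treated A549 cells tested up to 100 μM. Marimastat at 10 μM served as control, with a non-PMA-treated control included; soluble TGFα measured in the supernatant.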

[5] = target: T4, Disintegrin and metalloproteinase domain-containing protein 17; assay: Inhibition of ADAM17 (unknown origin) preincubated for 30 mins followed by substrate addition measured every 30 mins for 2 hrs by fluorescence assay
Outline: (§2)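 Enzyme at 30 nM (3× solution) in 10 mM Hepes, 0.001% Brij-35, pH 7.5. Inhibitor series of 10 points, 1:3, from 300 μM, preincubated 30 min at RT. Glycosylated substrate added from a 30 μM 3× solution. Fluorescence (ex 360/em 460 nm) read every 30 min for 2 h. Inhibition taken from hydrolysis rates against substrate-only and substrate-plus-enzyme wells.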

[6] = target: Matrix metalloproteinase-14 (Homo sapiens, UniProt P50281); assay: Inhibition of MMP14 (unknown origin) using Mca-KLPGL-Dnp-AR as substrate preincubated for 30 mins followed by substrate addition measured after 1 hr by fluorescence assay
Outline: as §1

[7] = target: T4, Disintegrin and metalloproteinase domain-containing protein 17; assay: Inhibition of ADAM17 in human EAhy926 cells assessed as inhibition of neprilysin shedding at 15 uM relative to control; format: cell-based
[8] = target: T4, Disintegrin and metalloproteinase domain-containing protein 17; assay: Inhibition of ADAM17 in human A549 cells assessed as inhibition of PMA-stimulated heregulin shedding at 40 uM incubated for 1 hr followed by PMA stimulation measured after 1 hr; format: cell-based
Outline: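 Heregulin shedding in A549 cells, with all compounds tested at 40 μM.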

[9] = target: T4, Disintegrin and metalloproteinase domain-containing protein 17; assay: Inhibition of ADAM17 in human THP1 cells assessed as inhibition of LPS-stimulated TNFalpha cleavage after 1 hr by AlphaScreen assay; format: cell-based, THP-1
Outline: (§3)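 THP-1 cells grown in RPMI 1640 with 10% FBS and 0.05 mM 2-mercaptoethanol; 3000 cells per well. Compound given in 3% DMSO for 1 h, then LPS added (1 μg/mL final) and cells incubated overnight at 37 °C. TNFα detected by AlphaScreen using anti-TNFα acceptor beads and streptavidin donor beads, each step 1 h in the dark at RT.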

[10] = target: T4, Disintegrin and metalloproteinase domain-containing protein 17; assay: Inhibition of ADAM17 in human SW480 cells assessed as inhibition of PMA-stimulated wild type PTK7 shedding at 25 to 100 uM after 16 hrs by Western blot analysis; format: cell-based
Outline: (§4)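 PTK7 shedding tested at 25, 50 and 100 μM in PMA-stimulated cells. HT1080 fibrosarcoma cells carried the L622D PTK7 mutant uncleavable by MT1-MMP; SW480 colorectal cells expressed wild-type PTK7 endogenously. Soluble PTK7 was detected.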

[11] = target: T4, Disintegrin and metalloproteinase domain-containing protein 17; assay: Inhibition of ADAM17 in human THP1 cells assessed as inhibition of LPS-stimulated TNFalpha cleavage at 25 uM after 1 hr by AlphaScreen assay relative to control; format: cell-based; settings: THP-1
Outline: as §3

[12] = target: T5, Matrix metalloproteinase-9 (Homo sapiens, UniProt P14780); assay: Inhibition of MMP9 (unknown origin) using Mca-KLPGL-Dnp-AR as substrate at 100 uM preincubated for 30 mins followed by substrate addition measured after 1 hr by fluorescence assay relative to control
Outline: as §1

[13] = target: T5, Matrix metalloproteinase-9; assay: Inhibition of MMP9 (unknown origin) using Mca-KLPGL-Dnp-AR as substrate preincubated for 30 mins followed by substrate addition measured after 1 hr by fluorescence assay
Outline: as §1

Neutrophil collagenase [14] = target: T3, Neutrophil collagenase; assay: Inhibition of MMP8 (unknown origin) using Mca-KLPGL-Dnp-AR as substrate preincubated for 30 mins followed by substrate addition measured after 1 hr by fluorescence assay
Outline: as §1
Target sequence in this assay (P22894 whole entry): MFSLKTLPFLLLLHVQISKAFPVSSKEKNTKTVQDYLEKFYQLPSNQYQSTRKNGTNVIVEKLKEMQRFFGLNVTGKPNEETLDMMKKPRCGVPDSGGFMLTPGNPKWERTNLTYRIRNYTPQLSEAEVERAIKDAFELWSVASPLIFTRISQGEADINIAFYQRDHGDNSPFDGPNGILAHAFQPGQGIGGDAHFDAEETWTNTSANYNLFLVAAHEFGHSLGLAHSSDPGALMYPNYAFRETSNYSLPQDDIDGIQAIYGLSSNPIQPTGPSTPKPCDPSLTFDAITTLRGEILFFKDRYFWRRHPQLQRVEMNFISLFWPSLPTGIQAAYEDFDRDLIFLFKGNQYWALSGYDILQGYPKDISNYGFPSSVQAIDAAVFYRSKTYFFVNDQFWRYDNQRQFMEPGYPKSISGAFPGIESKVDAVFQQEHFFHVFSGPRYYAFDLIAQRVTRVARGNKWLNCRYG

[15] = target: T1, Disintegrin and metalloproteinase domain-containing protein 10 (Homo sapiens); assay: Inhibition of ADAM10 (unknown origin) at 100 uM preincubated for 30 mins followed by substrate addition measured every 30 mins for 2 hrs by fluorescence assay relative to control
Outline: as §2

[16] = target: T2, 72 kDa type IV collagenase; assay: Inhibition of MMP2 (unknown origin) using Mca-KLPGL-Dnp-AR as substrate preincubated for 30 mins followed by substrate addition measured after 1 hr by fluorescence assay
Outline: as §1
Target sequence in this assay (P08253 whole entry): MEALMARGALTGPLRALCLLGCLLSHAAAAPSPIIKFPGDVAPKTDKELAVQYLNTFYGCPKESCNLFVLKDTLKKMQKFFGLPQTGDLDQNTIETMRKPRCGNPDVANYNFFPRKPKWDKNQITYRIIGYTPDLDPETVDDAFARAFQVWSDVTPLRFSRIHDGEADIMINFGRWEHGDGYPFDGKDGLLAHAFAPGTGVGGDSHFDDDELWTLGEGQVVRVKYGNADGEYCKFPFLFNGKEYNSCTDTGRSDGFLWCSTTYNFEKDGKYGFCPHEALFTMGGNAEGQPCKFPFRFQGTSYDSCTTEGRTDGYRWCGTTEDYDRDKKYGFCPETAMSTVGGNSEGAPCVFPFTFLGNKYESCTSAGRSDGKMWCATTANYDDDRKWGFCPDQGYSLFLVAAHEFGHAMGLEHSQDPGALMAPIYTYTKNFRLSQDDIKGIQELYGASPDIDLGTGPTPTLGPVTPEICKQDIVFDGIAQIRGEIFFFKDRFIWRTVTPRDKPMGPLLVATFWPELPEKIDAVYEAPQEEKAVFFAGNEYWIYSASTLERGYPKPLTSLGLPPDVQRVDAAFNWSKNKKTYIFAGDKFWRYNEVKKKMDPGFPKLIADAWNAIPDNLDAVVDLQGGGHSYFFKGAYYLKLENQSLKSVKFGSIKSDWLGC

[17] = target: T4, Disintegrin and metalloproteinase domain-containing protein 17; assay: Inhibition of ADAM17 in human HT1080 cells assessed as inhibition of PMA-stimulated PTK7 L622D mutant shedding at 25 to 100 uM after 16 hrs by Western blot analysis; format: cell-based; settings: HT-1080
Outline: as §4

[18] = target: T4, Disintegrin and metalloproteinase domain-containing protein 17; assay: Inhibition of ADAM17 (unknown origin) at 100 uM preincubated for 30 mins followed by substrate addition measured every 30 mins for 2 hrs by fluorescence assay relative to control
Outline: as §2

[19] = target: T6, Disintegrin and metalloproteinase domain-containing protein 10 (Homo sapiens, UniProt O14672); assay: Inhibition of ADAM10 (unknown origin) preincubated for 30 mins followed by substrate addition measured every 30 mins for 2 hrs by fluorescence assay
T6 sequence (O14672 whole entry): T1 sequence (whole entry)
Outline: as §2

[20] = Cytotoxicity against CHOK1 cells assessed as inhibition of cell viability up to 33 uM after 72 hrs by CellTiter-Glo assay; format: cell-based, Cricetulus griseus; settings: chinese hamster, cho-k1, 72 h
A549 = assay: Cytotoxicity against human A549 cells assessed as inhibition of cell viability up to 33 uM after 72 hrs by CellTiter-Glo assay; format: cell-based; settings: a549, 72 h

T4 sequence (P78536 whole entry, the tested form may be a part): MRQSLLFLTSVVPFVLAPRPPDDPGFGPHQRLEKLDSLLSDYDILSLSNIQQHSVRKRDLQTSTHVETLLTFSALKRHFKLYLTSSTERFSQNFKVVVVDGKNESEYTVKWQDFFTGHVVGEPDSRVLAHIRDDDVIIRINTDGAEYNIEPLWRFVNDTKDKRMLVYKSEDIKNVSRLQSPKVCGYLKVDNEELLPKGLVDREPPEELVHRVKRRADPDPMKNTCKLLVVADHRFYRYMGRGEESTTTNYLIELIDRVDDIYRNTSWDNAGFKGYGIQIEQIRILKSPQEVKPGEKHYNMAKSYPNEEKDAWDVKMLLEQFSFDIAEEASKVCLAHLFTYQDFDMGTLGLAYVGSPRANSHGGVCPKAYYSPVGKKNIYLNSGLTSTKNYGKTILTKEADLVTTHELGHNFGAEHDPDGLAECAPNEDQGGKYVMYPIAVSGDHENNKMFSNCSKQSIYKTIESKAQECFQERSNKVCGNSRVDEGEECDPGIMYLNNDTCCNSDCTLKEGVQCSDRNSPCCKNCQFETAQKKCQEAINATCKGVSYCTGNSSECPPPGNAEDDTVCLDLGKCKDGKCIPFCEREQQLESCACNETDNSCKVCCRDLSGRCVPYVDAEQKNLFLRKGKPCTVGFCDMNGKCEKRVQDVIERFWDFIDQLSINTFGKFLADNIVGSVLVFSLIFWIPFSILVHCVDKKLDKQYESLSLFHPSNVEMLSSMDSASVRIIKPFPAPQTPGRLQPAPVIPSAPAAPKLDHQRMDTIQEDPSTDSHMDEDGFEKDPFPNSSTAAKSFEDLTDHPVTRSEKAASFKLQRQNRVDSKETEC
T5 sequence (P14780 whole entry): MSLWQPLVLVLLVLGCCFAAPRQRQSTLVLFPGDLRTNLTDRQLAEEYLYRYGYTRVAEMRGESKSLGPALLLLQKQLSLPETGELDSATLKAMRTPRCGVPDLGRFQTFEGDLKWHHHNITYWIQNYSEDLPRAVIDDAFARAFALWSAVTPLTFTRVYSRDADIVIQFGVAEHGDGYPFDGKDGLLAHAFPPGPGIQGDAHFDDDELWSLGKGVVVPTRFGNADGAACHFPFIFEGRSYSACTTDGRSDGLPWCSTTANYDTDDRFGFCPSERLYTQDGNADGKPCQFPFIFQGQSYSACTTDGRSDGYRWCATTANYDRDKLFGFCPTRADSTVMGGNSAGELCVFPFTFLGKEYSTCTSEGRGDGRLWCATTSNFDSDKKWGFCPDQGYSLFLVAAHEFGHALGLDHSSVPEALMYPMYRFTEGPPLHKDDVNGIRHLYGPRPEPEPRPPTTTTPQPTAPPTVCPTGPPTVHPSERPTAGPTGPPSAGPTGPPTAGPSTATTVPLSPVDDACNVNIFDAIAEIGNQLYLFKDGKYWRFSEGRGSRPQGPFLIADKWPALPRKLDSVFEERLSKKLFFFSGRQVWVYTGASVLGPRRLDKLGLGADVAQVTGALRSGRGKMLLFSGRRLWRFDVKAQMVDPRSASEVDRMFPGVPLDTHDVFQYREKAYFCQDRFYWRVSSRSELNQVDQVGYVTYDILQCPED

Compound: CNC(=O)[C@@H](NC(=O)[C@H](CC(C)C)[C@H](O)C(=O)NO)C(C)(C)C
- inhibition [1]: Active

Compound: CCC[C@H]1CNC(=O)C(=O)N1C[C@@H]1CCCN1C[C@@H](CC1CCCCC1)N1C[C@H](Cc2ccccc2)N(CCc2ccccc2)C(=O)C1=O
- inhibition [2]: 0%
- inhibition (Neutrophil collagenase [3]): 0%
- inhibition [4]: 0%
- IC50 [5]: 4.3 µM
- IC50 [6]: > 100 µM
- inhibition [7]: 38%
- inhibition [8]: 28%
- IC50 [9]: 28 µM
- inhibition [10]: 0%
- inhibition [11]: 60%
- inhibition [12]: 0%
- IC50 [13]: > 100 µM
- IC50 (Neutrophil collagenase [14]): > 100 µM
- inhibition [15]: 0%
- IC50 [16]: > 100 µM
- inhibition [17]: 0%
- inhibition [18]: 100%
- IC50 [19]: > 100 µM
- Activity [20]: Non-toxic
- Activity (A549): Non-toxic
